# Published values pooled from the literature.
# Compare with care: the assays were run in different laboratories.
# Target: Focal adhesion kinase 1 (PTK2, Homo sapiens, UniProt Q05397)
Structure (SMILES),test,setting,remaining binding
COc1cccc(CNC(=O)c2nc3scc(COCc4ccc(C(=O)O)cc4)c3c(=O)[nH]2)c1,"cell-free assay, competition with immobilised ligand",1 µM,100%
Cc1cnc(Nc2ccc(C(=O)N3CCC(N4CCCC4)CC3)cc2)nc1-c1cc2ccccc2s1,"binding, competition with immobilised ligand",1 µM,100%
FC(F)(F)Oc1cccc(-c2cnc3ccc(-c4ccncc4)nn23)c1,"cell-free assay, competition with immobilised ligand",5 µM,83%
CC1CCCN1c1nccc(-c2cnn3ncccc23)n1 (stereo not shown),binding,1 µM,100%
CNC(=O)[C@@H]1CC[C@@H](n2c(-c3ccc4cnccc4c3)nc3ccc(C(=O)NCc4cccc(C(N)=O)c4)cc32)C1,"binding, competition with immobilised ligand",1 µM,92%
O=C(N[C@H]1CCCCC/C=C\C2C[C@@]2(C(=O)O)NC(=O)[C@@H]2C[C@@H](Oc3ccncc3)CN2C1=O)OC1CCCC1 (stereo partly shown),"binding, competition with immobilised ligand",1 µM,97%
O=C(NCCCN1CCOCC1)c1ccc(Nc2ncc(Cl)c(-c3ccc(Cl)s3)n2)cc1,"binding, competition with immobilised ligand",1 µM,8.1%
Cc1cc(-c2cc(C(F)(F)F)ccc2O[C@H]2C[C@@]2(CNS(=O)(=O)c2ccc([N+](=O)[O-])cc2)c2ccc(F)cc2F)[nH]n1,"cell-free assay, competition with immobilised ligand",0.3 µM,22%
C[C@@H]1CN(c2ccc3ncc(-c4ccc5[nH]nc(C6CC6)c5c4)n3n2)C[C@H](C)O1,"binding, competition with immobilised ligand",50 nM,98%
O=C(c1ccc(Nc2nccc(-c3cc4ccccc4s3)n2)cc1)N1CCC(N2CCCC2)CC1,"binding, competition with immobilised ligand",1 µM,81%
O=C(Nc1c[nH]nc1C(=O)NC1CCNCC1)c1cc(F)cc(F)c1,"binding, competition with immobilised ligand",1 µM,91%
C[C@@H]1CCN(c2nccc(-c3cnn4ncccc34)n2)C1,binding,1 µM,100%
Nc1ncc2c(n1)-c1c([nH]c3ccc(C#CC4CC4)cc13)CCCC2,"binding, competition with immobilised ligand",1 µM,91%
c1cnn2ncc(-c3ccnc(N4CCC45COC5)n3)c2c1,binding,1 µM,99%
O=C1CCc2cc(Nc3cc(OC4CCOCC4)c([N+](=O)[O-])cc3Cl)ccc2N1,"cell-free assay, competition with immobilised ligand",1 µM,100%
CN(CCCC(F)(F)F)c1nccc(-c2cnn3ncccc23)n1,binding,1 µM,100%
CCOCCn1cc(C(=O)Nc2ccc(-n3nc(-c4cccnc4)cc3C(F)(F)F)cn2)ccc1=O,"cell-free assay, competition with immobilised ligand",1 µM,100%
CN(C)c1nccc(-c2cnc3ncccn23)n1,binding,1 µM,100%
O=C(O)c1cc(-c2ccc(C3CCNCC3)cc2)c2ccc(-c3ccc(C(F)(F)F)cc3)cc2c1,"cell-free assay, competition with immobilised ligand",1 µM,100%
COc1ncc2cc3ccccc3nc2c1C#N,"cell-free assay, competition with immobilised ligand",5 µM,100%
O=C(NCc1ncc(C(F)(F)F)cc1Cl)c1ccc2c(c1)C1(CCS(=O)(=O)CC1)[C@@H](C1CC1)N2S(=O)(=O)c1ccc(F)cc1,"cell-free assay, competition with immobilised ligand",1 µM,95%
CCN1CCN(Cc2ccc(C(=O)Nc3ccc(C)c(Oc4ccc5c(c4)CC(=O)N5)c3)cc2C(F)(F)F)CC1,"binding, competition with immobilised ligand",1 µM,77%
